The term MIC denotes the least concentration at which growth counts as inhibited. One may read the Ki as the equilibrium dissociation constant of an inhibitor or competing ligand from its target.

Test [1] relates to Staphylococcus aureus. The test can be described thus: Antibacterial activity against Staphylococcus aureus ATCC 29213 assessed as inhibition of bacterial growth incubated for 18 hrs by spectrophotometric method. It counts as functional. A digest of the protocol:
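Racemic compounds tested against standardized S. aureus strain 29213 cultures following CLSI procedure; MIC recorded; n = 2 independent assays, each with duplicate technical replicates.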

Test [2] is described as follows: (§1) Inhibition of recombinant Staphylococcus aureus DHFR expressed in Escherichia coli BL21 (DE3) using dihydrofolate as substrate and NADPH as cofactor incubated for 2.8 mins. A digest of the protocol:
(§2)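 Recombinant S. aureus DHFR expressed in E. coli BL21 (DE3). Reaction reconstituted with NADPH and varied inhibitor concentrations (racemates, diluted from 10 mM DMSO stock), started by adding dihydrofolate. Run at 30 °C, rate followed 2.8 min over linear range. 50% activity point from 4-parameter fit of rate vs concentration. IC50 converted to Ki by Cheng-Prusoff using previously measured KM. n ≥ 3 independent assays, duplicate technical replicates.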

For test [3], the system named is Staphylococcus aureus. Described as §1. The gist of the method:
as §2

Values after ≈ are worked out from the molar mass of the structure shown. Active and inactive are the calls of the source. The calls are words filed in the database; no cut-off is given here.

As for `CCCC1c2cc(OC)c(OC)cc2C=NN1C(=O)/C=C/c1cc(Cc2cnc(N)nc2N)cc(OC)c1OC` (racemic), the MIC in the test with Staphylococcus aureus [1] stood at 1 µg/mL (≈ 1.83 µM). Further, in test [2], the Ki amounted to 1.1 nM.
Turning to `COc1cc(Cc2cnc(N)nc2N)cc(/C=C/C(=O)N2N=Cc3ccccc3C2C2CCCCC2)c1OC` (configuration not stated), the inhibition result with Staphylococcus aureus [3] was “Active”.
On to `COc1cc(Cc2cnc(N)nc2N)cc(/C=C/C(=O)N2N=Cc3ccccc3C2C=C(C)C)c1OC` (configuration not stated), for which the inhibition entry with Staphylococcus aureus [3] is “Active”.
Take `COc1cc(Cc2cnc(N)nc2N)cc(/C=C/C(=O)N2N=Cc3ccccc3C2c2ccc(C)cc2)c1OC` (configuration not stated): the MIC with Staphylococcus aureus [1] turned out to be 0.046 µg/mL (≈ 0.086 µM). Moreover, the inhibition result with Staphylococcus aureus [3] is “inactive”.
Take `CCCC1c2ccccc2C=NN1C(=O)/C=C/c1cc(Cc2cnc(N)nc2N)cc(OC)c1OC` (configuration not stated): in the test with Staphylococcus aureus [1], the minimum inhibitory concentration (MIC) is 0.0625 µg/mL (≈ 0.128 µM). Further, the Ki in test [2] is 1.2 nM.
Consider `CCC(CC)C1c2ccccc2C=NN1C(=O)/C=C/c1cc(Cc2cnc(N)nc2N)cc(OC)c1OC` (configuration not stated), for which, in the test on Staphylococcus aureus [3], the inhibition entry was “inactive”.
With `COc1cc(Cc2cnc(N)nc2N)cc(/C=C/C(=O)N2N=Cc3ccccc3C2CCC(F)(F)F)c1OC` (configuration not stated), the inhibition entry in the test on Staphylococcus aureus [3] was “Active”.
In the case of `COc1cc(Cc2cnc(N)nc2N)cc(/C=C/C(=O)N2N=Cc3ccccc3C2C(C)C)c1OC` (configuration not stated), the MIC with Staphylococcus aureus [1] stood at 0.188 µg/mL (≈ 0.385 µM). For the same compound, in the test on Staphylococcus aureus [3], the inhibition result is “Active”.
Consider `COc1cc(Cc2cnc(N)nc2N)cc(/C=C/C(=O)N2N=Cc3ccccc3C2CC(C)C)c1OC` (configuration not stated), for which the inhibition entry in the test on Staphylococcus aureus [3] was “Active”.
Regarding `COc1cc(Cc2cnc(N)nc2N)cc(/C=C/C(=O)N2N=Cc3ccccc3C2Cc2ccc(C)cc2)c1OC` (configuration not stated), the minimal inhibitory concentration (MIC) with Staphylococcus aureus [1] came out at 0.25 µg/mL (≈ 0.456 µM). Also, the Ki in test [2] turned out to be 2.3 nM.
For the compound `CCCC1c2cc(C)c(C)cc2C=NN1C(=O)/C=C/c1cc(Cc2cnc(N)nc2N)cc(OC)c1OC` (racemic), in the test with Staphylococcus aureus [1], the minimum inhibitory concentration (MIC) amounted to 0.5 µg/mL (≈ 0.972 µM). Besides, the Ki in test [2] is 1.2 nM.
As for `COc1ccc(CC2c3ccccc3C=NN2C(=O)/C=C/c2cc(Cc3cnc(N)nc3N)cc(OC)c2OC)cc1` (configuration not stated), the Ki in test [2] is 1.2 nM.
As to `COc1cc(Cc2cnc(N)nc2N)cc(/C=C/C(=O)N2N=Cc3ccccc3C2c2ccccc2)c1OC` (configuration not stated), the inhibition result in the test with Staphylococcus aureus [3] was “Active”.
For the compound `COc1cc(Cc2cnc(N)nc2N)cc(/C=C/C(=O)N2N=Cc3ccccc3C2c2cc(C)cc(C)c2)c1OC` (configuration not stated), the inhibition result in the test with Staphylococcus aureus [3] was “inactive”.
For the compound `COc1cc2c(cc1OC)C(C1CC1)N(C(=O)/C=C/c1cc(Cc3cnc(N)nc3N)cc(OC)c1OC)N=C2` (racemic), in the test on Staphylococcus aureus [1], the minimum inhibitory concentration (MIC) was 1 µg/mL (≈ 1.84 µM). For the same compound, the inhibition constant Ki in test [2] came out at 0.7 nM.

The record behind these values is ChEMBL document CHEMBL4765346, “Inhibitor design to target a unique feature in the folate pocket of Staphylococcus aureus dihydrofolate reductase” (Eur J Med Chem, 2020).
